# Source: ChEMBL document CHEMBL4680230, “Discovery of aryl-piperidine derivatives as potential antipsychotic agents using molecular hybridization strategy” (Eur J Med Chem, 2020)
# Tests used:
# [1] = target: 5-hydroxytryptamine receptor 2A (Homo sapiens, UniProt P28223); assay: Antagonist activity at human 5HT2A receptor expressed in CHO-K1 cells measured after 15 mins by FLIPR assay; type: cell-based
# D(2) dopamine receptor = D(2) dopamine receptor (Homo sapiens, UniProt P14416); assay: Antagonist activity at human D2 receptor expressed in HEK293 cells incubated for 60 mins by Eu-cAMP tracer based LANCE ultra cAMP assay; type: cell-based
# Sequence of D(2) dopamine receptor (P14416 whole entry): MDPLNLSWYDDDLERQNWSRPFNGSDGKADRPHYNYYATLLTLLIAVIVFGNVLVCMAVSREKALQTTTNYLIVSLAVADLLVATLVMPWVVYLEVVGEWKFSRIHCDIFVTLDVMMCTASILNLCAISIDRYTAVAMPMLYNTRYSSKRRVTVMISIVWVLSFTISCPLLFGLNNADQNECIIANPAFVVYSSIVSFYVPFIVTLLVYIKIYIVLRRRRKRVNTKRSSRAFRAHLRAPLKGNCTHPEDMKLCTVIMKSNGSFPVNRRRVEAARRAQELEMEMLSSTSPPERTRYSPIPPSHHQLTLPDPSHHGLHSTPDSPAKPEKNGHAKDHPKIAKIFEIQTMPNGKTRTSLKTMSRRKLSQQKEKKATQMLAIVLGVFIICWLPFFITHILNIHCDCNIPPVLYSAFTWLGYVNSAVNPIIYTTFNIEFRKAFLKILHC
# [2] = target: T1, 5-hydroxytryptamine receptor 1A (Homo sapiens, UniProt P08908); assay: Agonist activity at human 5H1A receptor expressed in HEK293 cells incubated for 60 mins by Eu-cAMP tracer based LANCE ultra cAMP assay; type: functional, cell-based
# T1 sequence (P08908 whole entry): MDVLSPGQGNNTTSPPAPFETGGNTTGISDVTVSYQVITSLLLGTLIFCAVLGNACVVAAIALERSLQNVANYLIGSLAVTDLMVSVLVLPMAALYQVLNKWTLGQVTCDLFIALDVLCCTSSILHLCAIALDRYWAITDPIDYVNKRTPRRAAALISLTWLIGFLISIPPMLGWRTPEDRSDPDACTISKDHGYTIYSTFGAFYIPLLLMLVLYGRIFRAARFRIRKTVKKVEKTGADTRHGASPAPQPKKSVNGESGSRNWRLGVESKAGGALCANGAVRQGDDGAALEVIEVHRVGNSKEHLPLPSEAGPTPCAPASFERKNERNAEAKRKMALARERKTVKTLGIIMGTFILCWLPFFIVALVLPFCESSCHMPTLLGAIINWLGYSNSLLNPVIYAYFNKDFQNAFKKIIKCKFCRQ
# Method in brief: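 Cell-based TR-FRET cAMP assay on human 5-HT1A receptor-expressing cells. Cells were collected in stimulation buffer, added to the compound, centrifuged briefly and incubated 60 min at room temperature. Eu-cAMP tracer and ULight-anti-cAMP were then added, followed by another 60 min at room temperature before reading. The reference agonist was 8-OH-DPAT. […] came from sigmoidal nonlinear regression.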
# [3] = Half life in mouse liver microsomes measured after 60 mins in presence of NADPH by LC-MS/MS analysis; type: ADME, Microsome
# Method in brief: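 Mouse liver microsomes (20 mg/ml stock) were incubated with compound in 0.1 M PBS, pH 7.4, at 37 °C. Compound came from a 1 mM methanol stock, diluted in methanol/water. Reaction was started with NADPH (10 mM stock). Aliquots at 0, 5, 10, 20, 40 and 60 min were quenched in cold methanol and centrifuged at 4 °C. Supernatants were analysed by LC-MS/MS.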
# [4] = Brain to plasma partition coefficient, Kp of compound in ICR mouse at 1 mg/kg, iv measured after 4 hrs; type: ADME, organism-based
# Method in brief: (§1)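 Brain penetration in ICR mice, n = 3 per group, given 1 mg/kg intravenously. Plasma, cerebrospinal fluid and brain levels were measured at 1 h and 4 h post-dose. Kp is the brain-to-plasma concentration ratio.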
# [5] = Plasma concentration in ICR mouse at 1 mg/kg, iv measured after 4 hrs; type: ADME, organism-based; method in brief: as §1
# [6] = Drug concentration in ICR mouse brain at 1 mg/kg, iv measured after 1 hr; type: ADME, organism-based; method in brief: as §1
# [7] = Brain to plasma partition coefficient, Kp of compound in ICR mouse at 1 mg/kg, iv measured after 1 hr; type: ADME, organism-based; method in brief: as §1
# [8] = Half life in ICR mouse at 25 mg/kg, po; type: ADME, organism-based; settings: in vivo
# Method in brief: (§2)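 Pharmacokinetics in ICR mice, n = 6 per group, after a single 5 mg/kg intravenous dose or a 25 mg/kg oral dose. Plasma exposure gave AUC over 0–24 h, t1/2, Cmax and Tmax. Oral bioavailability was derived from comparison of the two routes.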
# [9] = Plasma concentration in ICR mouse at 1 mg/kg, iv measured after 1 hr; type: ADME, organism-based; method in brief: as §1
# [10] = Oral bioavailability in ICR mouse at 25 mg/kg; type: ADME, organism-based; settings: in vivo; method in brief: as §2
# [11] = AUC (0 to 24 hrs) in ICR mouse at 5 mg/kg, iv; type: ADME, organism-based; design: time < 24 hr, route intravenous, dose 5 mg/kg; settings: in vivo; method in brief: as §2
# [12] = Half life in ICR mouse at 5 mg/kg, iv; type: ADME, organism-based; settings: in vivo; method in brief: as §2
# [13] = Drug concentration in ICR mouse cerebrospinal fluid at 1 mg/kg, iv measured after 1 hr; type: ADME, organism-based; settings: read-out: Drug uptake; method in brief: as §1
# [14] = AUC (0 to 24 hrs) in ICR mouse at 25 mg/kg, po; type: ADME, organism-based; design: time < 24 hr, route oral, dose 25 mg/kg; settings: in vivo; method in brief: as §2
# [15] = Cmax in ICR mouse at 25 mg/kg, po; type: ADME, organism-based; design: route oral, dose 25 mg/kg; settings: in vivo; method in brief: as §2
# [16] = Drug concentration in ICR mouse brain at 1 mg/kg, iv measured after 4 hrs; type: ADME, organism-based; method in brief: as §1
# [17] = Tmax in ICR mouse at 25 mg/kg, po; type: ADME, organism-based; settings: in vivo; method in brief: as §2
# [18] = target: T1, 5-hydroxytryptamine receptor 1A; assay: Agonist activity at recombinant 5HT1A receptor (unknown origin) expressed in CHO cell membrane assessed as [35S]GTPgammaS binding by liquid scintillation counting method; type: functional, cell membranes
# [19] = target: T1, 5-hydroxytryptamine receptor 1A; assay: Displacement of [3H]5-HT from recombinant 5HT1A receptor (unknown origin) expressed in CHO cell membrane measured after 50 mins by microbeta scintillation counting method; type: cell membranes
# Sequence of 5-hydroxytryptamine receptor 2A (P28223 whole entry): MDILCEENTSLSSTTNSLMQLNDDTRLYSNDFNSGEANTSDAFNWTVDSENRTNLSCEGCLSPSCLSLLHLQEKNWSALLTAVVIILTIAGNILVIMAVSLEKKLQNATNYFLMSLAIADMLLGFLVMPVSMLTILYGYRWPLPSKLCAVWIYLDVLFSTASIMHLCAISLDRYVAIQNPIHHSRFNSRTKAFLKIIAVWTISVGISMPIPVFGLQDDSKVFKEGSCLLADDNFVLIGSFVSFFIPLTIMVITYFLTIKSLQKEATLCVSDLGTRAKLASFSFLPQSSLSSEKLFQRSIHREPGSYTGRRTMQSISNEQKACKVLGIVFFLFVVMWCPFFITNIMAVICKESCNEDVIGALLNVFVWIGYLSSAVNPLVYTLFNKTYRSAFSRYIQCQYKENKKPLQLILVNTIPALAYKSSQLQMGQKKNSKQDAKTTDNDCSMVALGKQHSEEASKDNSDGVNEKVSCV
SMILES,IC50 ([1]; read-out: IC50),IC50 (D(2) dopamine receptor; read-out: IC50),EC50 ([2]; read-out: EC50),EC50 ([2]; hek293),other results
CCCN(CCCN1CCN(c2cccc(Cl)c2Cl)CC1)C(=O)c1ccccc1,3250 nM,485 nM,452 nM,,
O=S(=O)(c1ccc(C(F)(F)F)cc1)N(CCCN1CCC(c2noc3cc(F)ccc23)CC1)C1COC1,92.7 nM,2.3 nM,,Not Active,
N#Cc1ccc(S(=O)(=O)N(CCCN2CCC(c3noc4cc(F)ccc34)CC2)C2COC2)cc1,11.3 nM,3.6 nM,,Not Active,
O=C(c1ccccc1)N(CCCN1CCC(c2noc3cc(F)ccc23)CC1)C1COC1,18.8 nM,156 nM,,Not Active,half-life [3]: 173 min
O=C(c1ccccc1)N(CCCN1CCC(c2noc3cc(F)ccc23)CC1)CC1CC1,40.8 nM,,,Not Active,half-life [3]: 6.9 min
CC(C)N(CCCN1CCN(c2cccc(Cl)c2Cl)CC1)C(=O)c1ccccc1,2010 nM,528 nM,46.1 nM,,
COc1ccccc1N1CCN(CCCN(CC2CC2)C(=O)c2ccccc2)CC1,,,,Not Active,IC50 ([1]; cho-k1): Not Active
CCCN(CCCN1CCN(c2ccccn2)CC1)C(=O)c1ccccc1,7550 nM,6930 nM,54.5 nM,,
O=S(=O)(c1ccc(Cl)cc1)N(CCCN1CCC(c2noc3cc(F)ccc23)CC1)C1COC1,34.6 nM,2 nM,,Not Active,
CCCN(CCCN1CCC(c2noc3cc(F)ccc23)CC1)C(=O)c1ccccc1,73.1 nM,18.5 nM,,Not Active,half-life [3]: 6.2 min
O=S(=O)(c1ccccc1)N(CCCN1CCC(c2noc3cc(F)ccc23)CC1)C1COC1,9.3 nM,1.9 nM,,Not Active,
O=C(c1ccccc1)N(CCCN1CCN(c2cccc(Cl)c2Cl)CC1)CC1CC1,768 nM,,175 nM,,
O=C(c1ccccc1)N(CCCN1CCN(c2ccccn2)CC1)C1COC1,,,374 nM,,IC50 ([1]; cho-k1): Not Active; IC50 (D(2) dopamine receptor; hek293): Not Active
COc1ccccc1N1CCN(CCCN(C(=O)c2ccccc2)C2COC2)CC1,,3760 nM,,Not Active,IC50 ([1]; cho-k1): Not Active
O=C(c1ccccc1)N(CCCN1CCN(c2ccccn2)CC1)CC1CC1,7720 nM,,24.9 nM,,IC50 (D(2) dopamine receptor; hek293): Not Active
O=S(=O)(c1ccc(F)cc1)N(CCCN1CCC(c2noc3cc(F)ccc23)CC1)C1COC1,15.1 nM,3 nM,,Not Active,Kp at 4 h [4]: 4.03; concentration at 4 h [5]: 2.7 ng/mL; concentration at 1 h [6]: 129 ng/g; Kp at 1 h [7]: 1.72; half-life [8]: 120 min; concentration at 1 h [9]: 75.4 ng/mL; bioavailability [10]: 6.3%; AUC(0-t) at 24 h [11]: 829 ng·h/mL; half-life [12]: 32.4 min; concentration at 1 h [13]: 2 ng/mL; AUC(0-t) at 24 h [14]: 259 ng·h/mL; Cmax [15]: 142 ng/mL; concentration at 4 h [16]: 10.7 ng/g; Tmax [17]: 15 min
COc1ccccc1N1CCN(CCCN(C(=O)c2ccccc2)C(C)C)CC1,,,,Not Active,IC50 ([1]; cho-k1): Not Active
O=C(CN1CCN(CCCc2c[nH]c3ccc(F)cc23)CC1)N(c1ccccc1)C1CCCCC1,,,7 nM,,EC50 [18]: 7 nM; Ki [1]: 207 nM; Ki (D(2) dopamine receptor): 2160 nM; Ki [19]: 51.9 nM
CC(C)N(CCCN1CCC(c2noc3cc(F)ccc23)CC1)C(=O)c1ccccc1,11.6 nM,59.3 nM,,Not Active,half-life [3]: 31.5 min
CC(C)N(CCCN1CCN(c2ccccn2)CC1)C(=O)c1ccccc1,,,22.8 nM,,IC50 ([1]; cho-k1): Not Active; IC50 (D(2) dopamine receptor; hek293): Not Active
O=C(c1ccccc1)N(CCCN1CCN(c2cccc(Cl)c2Cl)CC1)C1COC1,2180 nM,1880 nM,583 nM,,
